Assay results gathered from unrelated publications.
Protocols differ between the studies behind these lines.
Organism: Plasmodium falciparum
Read-out: parasite growth
Technique: SYBR Green

With `NC1=CC2=NCCc3c[nH]c(c32)C1=O` the IC50 was 0.478 µM (DD2; blood stage).
With `O=C(/C=C/c1cn(Cc2cn(-c3ccnc4cc(Cl)ccc34)nn2)c2ccccc12)c1ccccc1Cl` the inhibition was 42.4% (3D7; 5 µM, blood stage).
For `O=C1C(O)=C([C@H]2CC[C@H](c3ccc(Cl)cc3)CC2)C(=O)c2ccccc21`, the EC50 was 0.00086 µM (72 h).
For `O=C(/C=C/c1cn(Cc2cn(-c3ccnc4cc(Cl)ccc34)nn2)c2ccccc12)c1ccc(Br)cc1`, the inhibition was 12.9% (3D7; 5 µM, blood stage).
The EC50 of `CCOCC(=O)N1CCC[C@H](C(=O)NCc2nc(-c3ccc(C)nc3)cs2)C1` is reported as 0.005 µM (DD2; 72 h, blood stage).
`COc1ccccc1C(=O)/C=C/c1cn(Cc2cn(-c3ccnc4cc(Cl)ccc34)nn2)c2ccccc12` gave an inhibition of 56.8% (3D7; 5 µM, blood stage).
`O=C1C(NCCc2c[nH]c3ccccc23)=CC2=NCCc3c[nH]c1c32` has an IC50 of 0.716 µM (W2; blood stage).
For `O=C(/C=C/c1cn(Cc2cn(-c3ccnc4cc(Cl)ccc34)nn2)c2ccccc12)c1ccccc1[N+](=O)[O-]`, the inhibition was -5.03% (3D7; 5 µM, blood stage).
`Cn1cc2c3c1C(=O)C(NCCc1ccc(O)cc1)=CC3=NCC2` has an IC50 of 2.38 µM (DD2; blood stage).
For `O=C(/C=C/c1cn(Cc2cn(-c3ccnc4cc(Cl)ccc34)nn2)c2ccccc12)c1ccccc1Br`, the inhibition was -1.58% (3D7; 5 µM, blood stage).
With `O=C1c2[nH]cc3c2C(=NCC3)c2c(-c3ccc(O)cc3)c[nH]c21` the IC50 was 4.77 µM (DD2; blood stage).
`CCN(CC)CCCC(C)Nc1ccnc2cc(Cl)ccc12` (stereo not shown) has an IC50 of 0.00657 µM (D6; 72 h, blood stage).
For `O=C(/C=C/c1cn(Cc2cn(-c3ccnc4cc(Cl)ccc34)nn2)c2ccccc12)c1cccs1`, the inhibition was 32.1% (3D7; 5 µM, blood stage).
The EC50 of `Cc1cc(Nc2ccc(S(F)(F)(F)(F)F)cc2)n2nc(C(C)(F)F)nc2n1` is reported as 0.0057 µM (72 h).
For `COC(CNC1=CC2=NCCc3c[nH]c(c32)C1=O)c1c[nH]c2ccccc12` (stereo not shown), the IC50 was 0.654 µM (DD2; blood stage).
For `COCC(=O)N1CCCC(C(=O)NCc2nc(-c3ccccc3)cs2)C1` (racemic), the EC50 was 0.14 to 0.19 µM (DD2; 72 h, blood stage).
With `CCOC(=O)C1=C(C)NC2=C(C(=O)OC(c3ccc(OC)c(OC)c3)C2)C1c1ccccc1C` (mixture of isomers) the EC50 was 0.04 to 0.19 µM (3D7; blood stage).
The IC50 of `O=C1C(NCCc2ccc(O)cc2)=CC2=NCCc3c[nH]c1c32` is reported as 0.476 µM (W2; blood stage).
`CCOCC(=O)N1CCC[C@H](C(=O)NCc2nc(-c3ccccc3)cs2)C1` has an EC50 of 0.024 µM (DD2; 72 h, blood stage).
